# Only a selection was taken, and hits are over-represented in it overall.
# T cruzi growth-1: T. cruzi proliferation inhibition. T. cruzi beta-gal in NIH3T3, GalScreen luminescence, 90 h. inhibition, % at 8.34 µM. 77,000 tested, 5.9% active;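 active means mean inhibition above about 93%, with at least 55% of replicates each passing it, limit read from the data, passing the limit was not always enough; inconclusive means only one of those two conditions holds; inactive means neither condition holds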
# IDH1 mut inh: IDH1 R132H (human) inhibition | inhibition, % at 10 µM | O75874 | AID 624101 | 70,000 tested, 0.18% active | IDH1 R132H reductase, diaphorase/resazurin fluorescence, 60 min; in the data active means inhibition above about 34%; inconclusive means no clear call, values can overlap the other calls; inactive means below about 11%;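 further: 0% = DMSO and 100% = no enzyme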
# Target sequence (O75874 whole entry R132H): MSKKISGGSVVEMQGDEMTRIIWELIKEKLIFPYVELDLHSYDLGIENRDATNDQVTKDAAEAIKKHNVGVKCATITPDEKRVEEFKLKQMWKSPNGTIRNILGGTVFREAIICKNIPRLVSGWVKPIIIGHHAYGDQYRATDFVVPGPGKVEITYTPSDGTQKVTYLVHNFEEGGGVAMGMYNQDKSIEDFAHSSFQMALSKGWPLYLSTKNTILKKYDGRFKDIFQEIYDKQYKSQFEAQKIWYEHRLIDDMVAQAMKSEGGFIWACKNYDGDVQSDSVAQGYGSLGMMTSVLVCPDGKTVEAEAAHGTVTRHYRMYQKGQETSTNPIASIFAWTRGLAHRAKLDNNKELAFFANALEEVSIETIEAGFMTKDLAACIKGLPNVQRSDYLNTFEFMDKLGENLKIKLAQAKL
# KDM4C inh: blocks human GASC-1 (KDM4C) demethylase activity; 96,000 tested, 0.15% active; GST-KDM4C 2-372, H3K9me3 peptide, LANCE TR-FRET; Q9H3R0; inhibition, % at 12.5 µM;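 active means mean replicate inhibition above about 25%, with at least 55% of replicates also reaching it, limit read from the data, passing the limit was not always enough; inconclusive means only one of those two conditions met; inactive means neither condition met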
#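 Compound: one test concentration per compound; Material: GST-GASC-1 enzyme fragment 2-372; Amount: GASC-1 enzyme at 10 nM final in reaction; Also added: H3K9me3 peptide substrate, Fe(II), 2-oxoglutarate; Technique: LANCE TR-FRET; Times: 30 min demethylation and 1 h detection at room temperature.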
# T cruzi growth-2: inhibitors of T. cruzi proliferation; shares compounds with T cruzi growth-1; T. cruzi beta-gal in NIH3T3, GalScreen luminescence, 90 h; inhibition, % at 8.35 µM; 5,600 tested, 72% active;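 active means mean replicate inhibition above about 95% and at least 55% of replicates individually reaching it, limit read from the data; inconclusive means only one of the two criteria is met; inactive means neither criterion is met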
# T cruzi growth-3: Trypanosoma cruzi proliferation inhibition | shares compounds with T cruzi growth-1 | T. cruzi beta-gal in NIH3T3, GalScreen luminescence, 90 h | inhibition, % at 2.09 µM | 5,600 tested, 21% active | AID 651740;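 active means mean inhibition above about 95%, with at least 55% of replicates also reaching it, limit read from the data; inconclusive means meets just one of the two conditions; inactive means meets neither condition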;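 further: plate controls were neutral control median for no effect and positive control median for full effect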
# 3T3 cytotox: kills mouse NIH/3T3 fibroblasts | shares compounds with T cruzi growth-1 | 5,600 tested, 14% active | NIH/3T3 viability, CellTiter-Glo ATP luminescence, 90 h | AID 651742 | cytotoxicity (signal decrease), % at 8.35 µM;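 active means mean signal decrease across replicates above about 35% based on untreated-well scatter, with enough replicates individually passing, limit read from the data; inconclusive means no rule stated though some were filed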;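 further: 0% = median of neutral control wells and 100% = median of positive control wells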
# 3T3 cytotox 2: NIH/3T3 (mouse) viability loss; shares compounds with T cruzi growth-1; NIH/3T3 viability, CellTiter-Glo ATP luminescence, 90 h; inhibition, % at 24.9 µM; 5,600 tested, 56% active; AID 651744;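 active means mean loss of cell viability signal at or above a set limit, and enough replicates individually reaching it; inconclusive means meets only the mean limit or only the replicate share; inactive means meets neither condition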;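 further: 0% = median of neutral control wells and 100% = median of positive control wells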
# Active calls of the source: *; ? = inconclusive; . = no result shown.
SMILES,T cruzi growth-1,IDH1 mut inh,KDM4C inh,T cruzi growth-2,T cruzi growth-3,3T3 cytotox,3T3 cytotox 2
CC(C)C#Cc1ccc([C@H]2[C@@H](CO)N(C(=O)c3ccccn3)[C@H]2C#N)cc1,97*,.,1,98*,80,15,16
C[C@@H]1CN([C@@H](C)CO)C(=O)c2cc(NC(=O)Nc3cccc4ccccc34)ccc2O[C@@H]1CN(C)Cc1ccc2c(c1)OCO2,14,0,-1,.,.,.,.
C[C@@H]1CN([C@H](C)CO)S(=O)(=O)c2ccc(-c3ccncc3)cc2O[C@@H]1CN(C)Cc1cccnc1,73,.,.,.,.,.,.
CCCc1cc(=O)n2[nH]c(NCc3cccc([N+](=O)[O-])c3)nc2n1,.,0,.,.,.,.,.
COc1ccc(S(=O)(=O)N2CCCCN3[C@H](C2)[C@@H](c2ccc(C#CCC(C)C)cc2)[C@@H]3CO)cc1,65,.,0,.,.,.,.
O=C(Nc1ccccc1)N1CCCCN2[C@H](CO)[C@H](c3ccc(-c4ccccc4F)cc3)[C@H]2C1,95,.,0,.,.,.,.
COc1ccc(NC(=O)N(C)C[C@@H]2Oc3ncc(-c4cc5ccccc5o4)cc3C(=O)N([C@H](C)CO)C[C@@H]2C)cc1,109*,0,1,106*,41,32,34*
COc1cccc(-c2ccc3c(c2)[C@@H]2[C@@H](CCN2C(=O)CC2CC2)[C@H](CO)N3C)c1,5,.,2,.,.,.,.
C[C@@H]1CN([C@@H](C)CO)C(=O)c2cccc(NC(=O)Nc3ccc(F)cc3)c2O[C@@H]1CN(C)C(=O)Nc1ccc(C(F)(F)F)cc1,?,4,-1,111*,5,24,40*
CCCN1C[C@@H](C)[C@H](OC)CN(C)C(=O)c2cc(NS(=O)(=O)c3ccccc3)ccc2OC[C@@H]1C,-12,0,3,.,.,.,.
C[C@H](CO)N1C[C@H](C)[C@H](CN(C)C(=O)Nc2ccnc(N3CCOCC3)c2)OCc2ccccc2-c2c(n(C)c3ccccc23)C1=O,.,.,-1,.,.,.,.
COc1ccc(C#Cc2cnc3c(c2)C(=O)N([C@@H](C)CO)C[C@@H](C)[C@H](CN(C)C(C)=O)O3)cc1,19,0,0,.,.,.,.
Cc1cc(C)c2nc(-c3cccnc3)cc(C(=O)Nc3c(C)nn(Cc4ccccc4C)c3C)c2c1,.,0,.,.,.,.,.
COc1ccc(NC(=O)Nc2ccc3c(c2)C(=O)N([C@@H](C)CO)C[C@@H](C)[C@@H](CN(C)Cc2ccc(Cl)c(Cl)c2)OCCCC[C@@H](C)O3)cc1,126*,3,0,96*,114*,1,5
N#Cc1ccc(-c2ccc([C@@H]3[C@@H](CO)N4CCCCN(S(=O)(=O)c5ccccc5)C[C@H]34)cc2)cc1,37,.,-1,.,.,.,.
CC(C)CC#Cc1ccc2c(c1)O[C@H](CN(C)Cc1ccc(F)cc1)[C@@H](C)CN([C@@H](C)CO)S2(=O)=O,101,5,-3,.,.,.,.
CN(C)CC(=O)N1CCCCN2[C@H](CO)[C@@H](c3ccc(-c4cccnc4)cc3)[C@@H]2C1,101*,.,0,40,-5,-17,-12
Cc1noc(C)c1NC(=O)Nc1ccc2c(c1)C(=O)N([C@@H](C)CO)C[C@@H](C)[C@@H](CN(C)S(=O)(=O)c1c(C)noc1C)OCCCC[C@@H](C)O2,52,.,0,.,.,.,.
C[C@@H]1CN([C@@H](C)CO)C(=O)c2cc(/C=C/c3ccccc3)cnc2O[C@H]1CN(C)Cc1ccncc1,120*,1,-1,114*,92,22,19
CCC(=O)N1CC[C@@H]2[C@H](CO)Nc3ccc(C#Cc4ccc(F)cc4)cc3[C@@H]21,106*,.,-2,105*,74,18,50*
O=C(COc1ccc([N+](=O)[O-])cc1)Nc1ccc(-c2nc3ccccc3s2)c(Cl)c1,.,0,.,.,.,.,.
COc1ccc(S(=O)(=O)Nc2ccc3c(c2)C(=O)N([C@H](C)CO)C[C@H](C)[C@@H](CN(C)S(=O)(=O)c2ccc(OC)cc2)OCCCC[C@H](C)O3)cc1,?,.,1,111*,51,6,13
Cc1c(NC(=O)COc2ccc(I)cc2)cccc1C(=O)O,.,0,.,.,.,.,.
CC(C)(C)OC(=O)Nc1cccc(/C=N/NC(=O)CCCCCCC(=O)Nc2ccccc2O)c1,.,0,.,.,.,.,.
COc1ccc(OC)c(C(=O)CSc2nnc(-c3ccco3)n2C)c1,.,-1,.,.,.,.,.
SMILES,T cruzi growth-1,IDH1 mut inh,KDM4C inh,T cruzi growth-2,T cruzi growth-3,3T3 cytotox,3T3 cytotox 2
COc1ccc(S(=O)(=O)NC2(C(=O)O)CCCCC2)cc1,.,0,.,.,.,.,.
C[C@H](CO)N1C[C@H](C)[C@@H](CN(C)C(=O)Nc2ccc(C(F)(F)F)cc2)Oc2ncc(C3=CCCC3)cc2C1=O,102*,.,1,103*,52,18,74*
COc1ccccc1C#Cc1ccc([C@H]2[C@@H](CO)N3CCCCN(C(=O)C4CCCC4)C[C@H]23)cc1,92,.,.,.,.,.,.
C[C@H](CO)N1C[C@H](C)[C@H](CN(C)C(=O)Nc2cccc(F)c2)Oc2cc(/C=C/c3ccccc3)ccc2S1(=O)=O,124*,2,-1,105*,111*,39*,37*
O=C(Nc1sc2c(c1C(=O)NCc1ccco1)CCCC2)c1ccccc1[N+](=O)[O-],.,0,.,.,.,.,.
COc1ccc(S(=O)(=O)N(C)C[C@@H]2Oc3ccc(NC(=O)NC4CCCCC4)cc3C(=O)N([C@@H](C)CO)C[C@@H]2C)cc1,51,0,-2,.,.,.,.
C[C@@H]1CN([C@H](C)CO)C(=O)c2cc(NC(=O)Nc3cccc4ccccc34)ccc2O[C@@H](C)CCCCO[C@H]1CN(C)S(=O)(=O)c1ccc(Cl)cc1,23,2,-2,.,.,.,.
COc1ccc(NC(=O)Nc2ccc3c(c2)C(=O)N([C@@H](C)CO)C[C@@H](C)[C@@H](CN(C)Cc2ccccc2)OCCCC[C@@H](C)O3)cc1,92,2,-2,.,.,.,.
CC(C)=CCC[C@H](C)C/C=N/NC(=O)CCCCCCC(=O)O,.,0,.,.,.,.,.
Cc1ccc(NC(=O)CSC2CC(=O)N(c3ccc(F)cc3)C2=O)cc1Cl (centres undefined),.,0,.,.,.,.,.
COC(=O)C1=CO[C@@H](O[C@@H]2O[C@H](CO)[C@@H](O)[C@H](O)[C@H]2O)[C@@H]2[C@@H](CO)C=C[C@H]12,.,0,.,.,.,.,.
COc1ccc(C#Cc2cnc3c(c2)C(=O)N([C@H](C)CO)C[C@@H](C)[C@H](CN(C)C(C)=O)O3)cc1,?,-2,1,32,8,14,33*
C[C@@H]1CCCCO[C@H](CN(C)S(=O)(=O)c2ccc(Cl)cc2)[C@@H](C)CN([C@H](C)CO)C(=O)c2cc(NC(=O)Cc3ccccc3)ccc2O1,46,2,0,.,.,.,.
Cc1cc(C)c(S(=O)(=O)N(C)CC(=O)Nc2cccc(C)c2C)c(C)c1,.,0,.,.,.,.,.
Cc1cc(SCC(=O)Nc2sc3c(c2C#N)CCCC3)nc2ccccc12,.,1,.,.,.,.,.
COc1ccc(OC)c(C(=O)CSc2nnc(-c3ccncc3)n2-c2ccc(C)cc2)c1,.,0,.,.,.,.,.
Cc1noc(C)c1S(=O)(=O)Nc1ccc2c(c1)C(=O)N([C@H](C)CO)C[C@@H](C)[C@@H](CN(C)Cc1ccc(C(F)(F)F)cc1)OCCCC[C@H](C)O2,87,4,0,.,.,.,.
COc1ccc(S(=O)(=O)N(C)C[C@H]2OCCCC[C@@H](C)Oc3ccc(NS(=O)(=O)c4ccc(C)cc4)cc3C(=O)N([C@H](C)CO)C[C@@H]2C)cc1,7,.,0,.,.,.,.
